# Only some compounds are listed: those with a hit (about 2.8% of all), similar ones and a draw of the others.
# DENV2 CPE – inhibitors of DENV2 cytopathic effect. DENV2-infected cells, cytopathic effect rescue, plate reader. CPE inhibition, % at 9.99 µM. actives 1.7% (n = 350,000); in the data active = CPE inhibition above about 20%, passing the limit was not always enough; tested in BHK-21 cells;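 also: 0% = median of neutral control wells and 100% = median of positive control wells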
# SIRT5 block – inhibitors of human sirtuin-5 desuccinylase; inhibition, % at 15 µM; Q9NXA8; AID 652115; actives 1.1% (n = 330,000); Purified SirT5, succinyl-peptide AMC, trypsin-coupled fluorescence; in the data active = inhibition above about 15%
# Target sequence (Q9NXA8 whole entry, looked up): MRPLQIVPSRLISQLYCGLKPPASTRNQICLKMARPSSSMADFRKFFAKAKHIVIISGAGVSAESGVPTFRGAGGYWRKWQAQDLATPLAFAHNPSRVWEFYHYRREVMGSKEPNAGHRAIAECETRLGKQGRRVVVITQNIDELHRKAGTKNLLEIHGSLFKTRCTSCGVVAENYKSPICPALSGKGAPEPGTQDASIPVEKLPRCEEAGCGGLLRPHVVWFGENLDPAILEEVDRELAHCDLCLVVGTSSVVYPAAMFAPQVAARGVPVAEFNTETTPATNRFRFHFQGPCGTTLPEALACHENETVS
# E-selectin induc – induces E-selectin expression in human endothelial cells. HUVEC E-selectin immunofluorescence imaging; normalized: neutral wells 0, TNF-alpha wells 100. actives 0.37% (n = 260,000). activation, % at 7.58 µM. AID 686992;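 active = mean E-selectin-positive cell signal at least 10% of the positive control, reached in at least 60% of replicates, without over 20% cell loss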
#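 assay system = HUVEC, human umbilical vein endothelial cells | input = 3,000 HUVEC seeded per well | medium = EGM-2 growth medium on 0.1% gelatin-coated wells | dosing = one compound dose added by pin transfer | signal = immunofluorescence imaging | read-out basis = % PE-positive cells | control set = TNF-alpha, DMSO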
# Starred values were filed as active, the others as inactive; ? = inconclusive; / = not tested or not shown.
SMILES,DENV2 CPE,SIRT5 block,E-selectin induc
COc1ccc(Cl)c(OC)c1C(=O)NC(=O)Nc1nc(C)nc(C)n1,0,-3,0
CCc1c(C)nc2c(Br)cccc2c1SCCC#N,-7,3,/
CCCNC(=O)N1CC2(CN(S(C)(=O)=O)C2)c2c(n(C)c3cc(OC)ccc23)[C@H]1CO,15,-2,0
C[C@@H]1CCCCO[C@@H](CN(C)Cc2ccc(C(=O)Nc3ccccc3N)cc2)[C@@H](C)CN([C@H](C)CO)C(=O)c2cc(NS(=O)(=O)c3cn(C)cn3)ccc2O1,-1,1,0
CCS(=O)(=O)N1[C@H](CO)[C@H](c2ccc(C3=CCCCC3)cc2)[C@@H]1C#N,9,5,0
N#Cc1ccc(-c2ccc3c(c2)[C@@H]2[C@@H](CCN2C(=O)C2CCCC2)[C@H](CO)N3)cc1,2,-10,0
C[C@H](CO)N1C[C@H](C)[C@H](CN(C)C(=O)Nc2ccccc2)Oc2ccc(NS(C)(=O)=O)cc2C1=O,-5,0,74*
CCC(C)[C@H](NS(=O)(=O)c1ccc(C)cc1)C(=O)N1CCC(C(=O)N2CCC(C(=O)OC)CC2)CC1 (stereo partly specified),82*,/,/
O=c1oc2ccc(Br)cc2cc1-c1nc2ccccc2o1,-3,-1,/
CC(C)CC#Cc1ccc2c(c1)O[C@H](CN(C)Cc1cccc(F)c1)[C@H](C)CN([C@@H](C)CO)S2(=O)=O,-8,-5,-1
CC(C)CC#Cc1ccc([C@H]2[C@@H](CO)N3C(=O)CN(C(=O)c4ccc5c(c4)OCO5)C[C@@H]23)cc1,-2,5,0
COc1cccc(CN2[C@H](CO)[C@@H](c3ccccc3)C23CN(C(=O)C2CCCC2)C3)c1,1,-2,/
COC(=O)C(C(=O)OC)c1ccccc1NS(=O)(=O)c1ccc(C)cc1,0,-2,4
N#C[C@@H]1[C@@H](c2ccc(C#Cc3ccc(F)cc3)cc2)[C@H](CO)N1C(=O)C1CCCC1,23*,4,0
CCC(=O)N1[C@H](CO)[C@H](c2ccccc2)C12CN(C(=O)c1ccc(F)cc1)C2,-1,-2,0
COc1ccc(S(=O)(=O)Nc2ccc3c(c2)C(=O)N([C@@H](C)CO)C[C@@H](C)[C@@H](CN(C)C(=O)Nc2ccc(F)cc2)OCCCC[C@H](C)O3)cc1,1,10,0
Cc1ccc(S(=O)(=O)N(C)C[C@H]2Oc3c(NC(=O)C4CC4)cccc3C(=O)N([C@H](C)CO)C[C@@H]2C)cc1,1,-1,2
C[C@@H]1CN([C@H](C)CO)C(=O)c2cccc(NC(=O)c3nc4ccccc4s3)c2O[C@@H]1CN(C)Cc1ccccc1,11,5,0
COc1ccc(CNC(=O)C[C@H]2C(=O)N(Cc3ccccc3)C[C@@H]2Cc2ccccc2)cc1,30*,-4,0
CNC[C@@H]1Oc2ccc(NS(C)(=O)=O)cc2C(=O)N([C@@H](C)CO)C[C@H]1C,-4,/,9
C[C@@H]1CN([C@@H](C)CO)C(=O)Cc2cc(NC(=O)Cc3ccccc3)ccc2O[C@H]1CN(C)Cc1ccccc1,11,5,1
C[C@H]1CCCCO[C@H](CN(C)C(=O)Cc2ccccc2)[C@@H](C)CN([C@@H](C)CO)C(=O)c2cc(NC(=O)Nc3ccc(F)cc3)ccc2O1,1,6,0
C[C@H](NC(=O)C[C@H]1C[C@H]2c3cc(NC(=O)NC4CCCC4)ccc3O[C@H]2[C@H](CO)O1)c1ccccc1,28*,-2,0
O=C1CN(S(=O)(=O)c2ccccc2)C[C@H]2[C@@H](c3ccc(C#Cc4ccccc4)cc3)[C@H](CO)N12,-3,1,0
O=C(Nc1cccc(S(=O)(=O)N2CCOCC2)c1)C1CCCC1,2,1,0
SMILES,DENV2 CPE,SIRT5 block,E-selectin induc
CCn1c(SCc2cccc(F)c2)nnc1-c1ccncc1,47*,-1,0
CC1(C(=O)NS(=O)(=O)Cc2cccc(Cl)c2)CCN1C(=O)c1ccc(C2CCCCC2)cc1 (stereo unspecified),90*,/,0
N#C[C@@H]1[C@H](c2ccccc2C2=CCCC2)[C@@H](CO)N1C(=O)C1CC1,-14,-1,0
COc1ccc(NC(=O)Nc2cccc3c2O[C@H](CN(C)C(=O)Nc2c(C)noc2C)[C@@H](C)CN([C@@H](C)CO)C3=O)cc1,1,8,0
CCCC#Cc1ccc([C@H]2[C@H]3CN(C(=O)NC4CCCC4)CC(=O)N3[C@H]2CO)cc1,11,2,0
O=C(CN1CCOCC1)N1CCCCN2[C@@H](CO)[C@@H](c3ccc(-c4ccccc4)cc3)[C@@H]2C1,61*,-3,1
COCC(=O)Nc1ccc2c(c1)C(=O)N(C)[C@H]1CC[C@@H](CC(=O)NCc3ccccc3)O[C@@H]1CO2,9,1,0
Cc1ccc(-c2ccc3c(c2)O[C@@H](CN(C)Cc2ccccc2)[C@@H](C)CN([C@@H](C)CO)S3(=O)=O)cc1,?,32*,0
CCCNC(=O)[C@@H]1c2ccccc2C(=O)N(Cc2ccccc2OC)[C@H]1c1ccc(CO)cc1,34*,-2,/
COCC(=O)N(C)C[C@H]1Oc2cc(C3=CCCC3)ccc2S(=O)(=O)N([C@H](C)CO)C[C@@H]1C,?,0,2
COc1ccc(S(=O)(=O)N(C)C[C@H]2Oc3c(NC(=O)c4ccc(-c5nccs5)cc4)cccc3C(=O)N([C@@H](C)CO)C[C@@H]2C)cc1,2,-1,/
COc1ccccc1C#Cc1ccc2c(c1)[C@@H]1[C@@H](CCN1C(=O)Cc1ccccc1)[C@@H](CO)N2,-7,7,0
COc1ccc(CN(C)C[C@@H]2Oc3ccc(NC(=O)C4CC4)cc3CC(=O)N([C@@H](C)CO)C[C@H]2C)cc1,-9,/,-1
O=S(c1ccccc1O)S(=O)c1ccccc1O (stereo unspecified),-5,26*,/
C[C@H]1CN([C@@H](C)CO)C(=O)c2cc(NC(=O)CCCN(C)C)ccc2O[C@@H]1CN(C)S(=O)(=O)c1ccc(F)cc1,0,-8,9
CC(=O)NC(=S)Nc1ccc(NC(=S)NC(=O)/C=C/c2ccco2)cc1,1,2,/
Cc1ccc(S(=O)(=O)Nc2ccc3c(c2)CC(=O)N([C@@H](C)CO)C[C@@H](C)[C@@H](CN(C)C(=O)Nc2ccccc2)O3)cc1,39*,1,/
N#C[C@H]1[C@@H](c2ccccc2C2=CCCC2)[C@H](CO)N1C(=O)C1CCCC1,41*,-5,0
C[C@H](CO)N1C[C@H](C)[C@@H](CN(C)C(=O)Nc2ccc(C(F)(F)F)cc2)Oc2ccc(NS(=O)(=O)c3ccc(Cl)cc3)cc2CC1=O,-6,2,1
COc1ccc(S(=O)(=O)Nc2ccc3c(c2)C(=O)N([C@@H](C)CO)C[C@H](C)[C@H](CN(C)Cc2ccc(C(=O)Nc4ccccc4N)cc2)O3)cc1,23*,/,2
C[C@@H]1CN([C@@H](C)CO)C(=O)Cc2cc(NS(=O)(=O)c3ccccc3)ccc2O[C@H]1CN(C)C(=O)Nc1ccc(F)cc1,36*,2,0
CC(C)NC(=O)Nc1ccc2c(c1)C(=O)N(C)[C@H]1CC[C@@H](CC(=O)NC3CCCCC3)O[C@H]1CO2,2,/,0
COCC(=O)N(C[C@H]1N[C@@H](CO)[C@@H]1c1ccc(C2=CCCC2)cc1)C(C)C,?,/,0

# Screening data as filed in PubChem.
